Entries after “also recorded” stand apart in the source; their conditions may differ. Ends that are not written are not given here. * marks the point of attachment. Biotin = O=C1N[C@H]2[C@H](CS[C@H]2CCCCC(=O)*)N1; Ahx = NCCCCCC(=O)O
B1: rabbit muscle aldolase (enzyme, UniProt P00883 1-364, looked up)
chain: MPHSHPALTPEQKKELSDIAHRIVAPGKGILAADESTGSIAKRLQSIGTENTEENRRFYRQLLLTADDRVNPCIGGVILFHETLYQKADDGRPFPQVIKSKGGVVGIKVDKGVVPLAGTNGETTTQGLDGLSERCAQYKKDGADFAKWRCVLKIGEHTPSALAIMENANVLARYASICQQNGIVPIVEPEILPDGDHDLKRCQYVTEKVLAAVYKALSDHHIYLEGTLLKPNMVTPGHACTQKYSHEEIAMATVTALRRTVPPAVTGVTFLSGGQSEEEASINLNAINKCPLLKPWALTFSYGRALQASALKAWGGKKENLKAAQEEYVKRALANSLACQGKYTPSGQAGAAASESLFISNHAY
B2: RH1 C-terminal cytoplasmic tail peptide (peptide)
peptide: {Biotin-Ahx}-KQEDKEQEKQQQNDFVCDNNKMDDKSTQKYGRNQEEVMEISFDNDYI
B3: RH4 C-terminal cytoplasmic tail peptide (peptide)
peptide: {Biotin-Ahx}-EDEVEDEVEDEDENENEVENENEDFNDI

Experiments:
[1] = target: BAEBL (EBA140) C-terminal cytoplasmic tail peptide (Plasmodium falciparum); assay: SPR
[2] = tested on: yeast GAPDH; assay: GAPDH pulldown assay with biotinylated peptides on streptavidin-agarose beads; assay type: binding; details: pulldown competition, 10 mM NADH
How it was run: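 Test peptides carried an N-terminal biotin–Ahx linker, were dissolved in 20 mM Tris-HCl pH 8.0 at 0.5 mg/ml, and were bound to streptavidin-agarose for 1 h at RT, then washed. After four washes, bound protein was boiled in reducing LDS buffer and run on 4–12% bis-Tris gels.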

[3] = target: T1, rabbit muscle aldolase (Oryctolagus cuniculus, UniProt P00883); assay: SPR analysis of aldolase binding to immobilized peptides; details: SPR sensorgrams, aldolase 50 to 800 nM
T1 sequence (P00883 1-364): B1 chain
How it was run: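 CM5 chips at 25°C carried amine-coupled NeutrAvidin with captured biotinylated peptides (0.5 µg/ml). Rabbit muscle aldolase was injected in 10 mM HEPES pH 7.5/100 mM KCl/0.5 mM EDTA/1 mM MgCl₂/0.2% Tween 20, with F1-6P added in some runs. Flow was 20 µl/min, with 4 min association and 10 min dissociation, and glycine pH 2.5 regeneration. NeutrAvidin-only reference cells were subtracted. ka and kd came from global fits to a 1:1 Langmuir or a two-state model.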

[4] = tested on: GAPDH; assay: SPR analysis of GAPDH binding to immobilized peptides; design: species or system yeast; details: curves did not fit the 1:1 or the two-state model, no KD determined
[5] = target: B1; assay: SPR
[6] = target: B3; assay: SPR
[7] = target: B2; assay: SPR

yeast GAPDH (glyceraldehyde-3-phosphate dehydrogenase) (from UniProt P00359 1-332) (enzyme)
Kd [1]: 461 nM
ka1 (two-state model, step 1) [1]: 10200 M^-1 S^-1
kd1 (two-state model, step 1) [1]: 0.016 s⁻¹
kd2 (two-state model, step 2) [1]: 0.003 s⁻¹

YMFDQQINVVNSDLYSEGIYDDTTTF [JESEBL]
GAPDH binding on adding the cofactor NADH [2]: blocked
binding to aldolase by SPR (qualitative) [3]: not to bind; also recorded: no binding was seen
GAPDH binding by SPR (qualitative) [4]: demonstrated binding

{Biotin-Ahx}-ETLGEEDKDLDEPEQFRLPEENEWN [TRAP (thrombospondin-related anonymous protein) C-terminal cytoplasmic tail peptide]
Kd [5]: 106 nM

B1
ka1 (two-state model, step 1) [6]: 16000 M^-1 S^-1
ka2 (two-state model, step 2) [6]: 0.012 s⁻¹
kd1 (two-state model, step 1) [6]: 0.034 s⁻¹
kd2 (two-state model, step 2) [6]: 0.000269 s⁻¹
ka1 (two-state model, step 1) [7]: 45400 M^-1 S^-1
ka2 (two-state model, step 2) [7]: 0.018 s⁻¹
kd1 (two-state model, step 1) [7]: 0.082 s⁻¹
kd2 (two-state model, step 2) [7]: 0.000647 s⁻¹

B2
Kd [5]: 61 nM

{Biotin-Ahx}-NDHLSNYADKEEIIEIVFDENEEKYF [RH2b C-terminal cytoplasmic tail peptide]
Kd [5]: 214 nM
koff [5]: 0.000183 s⁻¹
kon [5]: 856 M⁻¹ s⁻¹

B3
Kd [5]: 47 nM

Reference: publication PMC3448169 (mBio, 2012)
